Sampled rows, rich in hits. Any-hit rate of the full collection: about 1.9%.
Cneo AK release: Cryptococcus neoformans cell lysis inducers, primary screen, AK release luminescence, single concentration. 360,000 tested, 0.2% active. C. neoformans lysis, adenylate kinase release luminescence, 4 h; normalised: neutral wells 0, clomiphene wells 100. lysis activity, % at 15 µM;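 active means mean lysis activity across replicates of at least 80%, whatever share of replicates individually reach that level; inactive means mean lysis activity below 80%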
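Test system: log-phase Cryptococcus neoformans yeast cells. Input: 5 × 10^6 yeast cells/mL. Medium: fresh YPD growth medium. Doses: single dose. Incubation: static 4 h at 37 °C with compound, 1 h detection. Measured by: luminescent adenylate kinase detection reagent. Read-out: signal increase indicating cell lysis. Benchmarks: Clomiphene.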
RAD54 inh: inhibitors of human RAD54 branch migration, primary screen, biochemical, fluorescence, single point. DNA repair and recombination protein RAD54-like (Homo sapiens), Q92698. RAD54 Holliday junction branch migration, FAM/BHQ fluorescence. inhibition, % at 10.4 µM. 360,000 tested, 0.14% active. AID 602329, 2012;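 active means mean normalized replicate activity at least 40 and at least half of replicates scoring 40 or more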;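 further: 0% = median of neutral control wells and 100% = median of positive control wells; inhibitors cause a drop in the FAM fluorescence signal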
Target sequence (Q92698 whole entry, looked up): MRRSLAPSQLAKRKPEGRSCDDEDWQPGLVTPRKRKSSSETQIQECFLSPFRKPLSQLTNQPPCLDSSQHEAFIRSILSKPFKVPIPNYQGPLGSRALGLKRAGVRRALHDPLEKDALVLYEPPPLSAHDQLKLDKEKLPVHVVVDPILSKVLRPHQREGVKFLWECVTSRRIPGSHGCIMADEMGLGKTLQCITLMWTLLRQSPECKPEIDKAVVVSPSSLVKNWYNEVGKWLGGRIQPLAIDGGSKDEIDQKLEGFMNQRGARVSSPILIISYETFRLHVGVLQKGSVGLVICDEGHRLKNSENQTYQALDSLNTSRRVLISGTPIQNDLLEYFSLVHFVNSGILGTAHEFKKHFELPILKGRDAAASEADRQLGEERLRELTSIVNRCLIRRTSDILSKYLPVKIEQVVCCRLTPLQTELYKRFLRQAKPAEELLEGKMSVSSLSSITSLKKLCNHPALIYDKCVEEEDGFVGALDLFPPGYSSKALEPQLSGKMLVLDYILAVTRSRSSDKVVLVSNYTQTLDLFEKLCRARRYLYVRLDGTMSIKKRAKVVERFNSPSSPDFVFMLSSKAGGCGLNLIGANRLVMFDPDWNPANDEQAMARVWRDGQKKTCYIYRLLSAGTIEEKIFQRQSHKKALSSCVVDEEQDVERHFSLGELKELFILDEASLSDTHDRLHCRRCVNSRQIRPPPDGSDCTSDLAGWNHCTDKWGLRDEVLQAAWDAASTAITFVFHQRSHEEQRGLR
RAD52 inh: RAD52 DNA annealing inhibitors, primary screen, biochemical, FRET, single point, set 2; recombinant RAD52 DNA annealing, FRET fluorescence; inhibition, % at 18.7 µM; 360,000 tested, 0.46% active;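 active means every replicate showing at least 50% inhibition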
PglD inh: C. jejuni PglD acetyltransferase inhibitors, primary screen, biochemical, DTNB colorimetric, single point. UDP-N-acetylbacillosamine N-acetyltransferase PglD (Campylobacter jejuni). inhibition, % at 12.5 µM. 360,000 tested, 0.098% active. purified PglD enzyme, DTNB colorimetric CoA detection; in the data active means inhibition above about 16%, passing the limit was not always enough
rRNA inh HTS: reduced GFP signal of wild-type E. coli, primary screen, bacterial rRNA inhibitor project, GFP/RFP fluorescence, OD600, single point; E. coli WT GFP vs humanized-ribosome RFP mutants, 24 h; hits give low values; DMSO median 0, no signal -100; 350,000 tested, 1.6% active; GFP signal change (wild-type ribosome), % (no concentration beside the values);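 active means significant combined selectivity score with lowered wild-type GFP, culture density cut under 30%, mutant RFP and density less affected; inactive means any of these conditions unmet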
The depositor's hits bear a star; . = not tested or not shown.

SMILES	Cneo AK release	RAD54 inh	RAD52 inh	PglD inh	rRNA inh HTS
C[C@@H]1CN(C)C(=O)c2cc(N)ccc2O[C@H]1CN(C)C(=O)OC(C)(C)C	.	.	.	.	0.1
CCOc1ccc(N(CC(=O)NCc2cccnc2)S(=O)(=O)c2ccc(F)cc2)cc1	-0.6	-2.4	-12.3	-3.5	1.2
CCNC(=O)C[C@@H]1CC[C@@H]2[C@H](COC[C@H](O)CN2C(=O)Nc2c(C)noc2C)O1	-5.8	7.3	19.4	0.5	5.8
NS(=O)(=O)c1ccc(NC(=O)CSc2nnc(NC3CC3)s2)cc1	1.3	3.4	-20.0	-1.0	5.8
O=C(NC(=S)N1CCc2ccccc21)c1ccccc1Br	4.4	-2.8	.	6.9	.
C[C@@H]1CCCCO[C@H](CN(C)CC2CC2)[C@H](C)CN([C@H](C)CO)C(=O)c2cc(NS(=O)(=O)c3ccccc3)ccc2O1	.	.	29.7	.	3.2
O=C(C[C@@H]1CC[C@H]2[C@@H](COC[C@@H](O)CN2Cc2ccccc2F)O1)NC1CCC1	2.1	4.5	-13.4	2.2	-1.8
CC(C#N)Sc1nc2ccccc2c(=O)n1-c1ccccc1 (configuration not stated)	1.0	2.7	-14.5	-1.2	-22.4*
O=C(COc1ccccc1/C=C1/NC(=O)NC1=O)Nc1ccccc1	-2.9	4.5	-13.6	-2.2	-26.2*
CO[C@H]1CN(C)C(=O)c2ccc(NC(=O)c3ccc(Oc4ccccc4)cc3)cc2OC[C@H](C)NC[C@H]1C	-0.7	7.2	52.0*	-0.2	.
COc1cccc(C(=O)NNC(=O)CCc2ccccc2)c1	0.2	-11.0	-10.9	7.3	-21.5*
CCn1c2ccccc2c2cc(/C=N/n3c(-c4cc(C)[nH]n4)n[nH]c3=S)ccc21	.	.	-10.4	.	-30.7*
CC(C)(C)NC(=S)N/N=C/c1cc(Br)c(O)c(Br)c1	.	.	-2.9	.	-39.5*
CC(C)NC(=O)N[C@H]1CC[C@H](CCNC(=O)C2CC2)O[C@H]1CO	6.0	-4.8	10.7	0.2	0.7
COCn1cnc(-c2ccccc2)c1-c1ccccc1	-3.5	-0.7	-5.0	4.8	-27.9*
CC(=O)CCc1oc2ccccc2c1-c1ccccc1	0.0	3.4	-12.4	2.9	-33.8*
C/C=C/c1cnc2c(c1)C(=O)N([C@H](C)CO)C[C@@H](C)[C@@H](CN(C)C(=O)Nc1ccccc1F)O2	.	.	-2.9	.	-3.2
O=C(C[C@H]1CC[C@@H](NC(=O)c2ccc3c(c2)OCO3)[C@@H](CO)O1)NCc1ccc(F)cc1	93.7*	1.1	5.2	3.1	-3.0
O=[N+]([O-])c1cccc(NC(=S)NCc2ccncc2)c1	.	.	-0.3	.	5.0
Cc1nc(Sc2ccccc2)c(C#N)c(C)c1[N+](=O)[O-]	3.6	-2.5	-2.3	-0.6	-35.2*
Cc1ccc(S(=O)(=O)N[C@@H]2C=C[C@H](CC(=O)NCc3ccc(Cl)c(Cl)c3)O[C@H]2CO)cc1	1.4	-0.4	7.8	-4.1	-0.9
CCCCN(C(=O)CCn1c(=O)oc2ccccc21)c1ccccc1	-1.7	4.5	0.3	-1.1	-26.9*
COc1ccc(S(=O)(=O)N(C)C[C@H]2OCCCC[C@@H](C)Oc3ccc(NS(C)(=O)=O)cc3C(=O)N([C@H](C)CO)C[C@H]2C)cc1	-2.6	3.1	-13.0	2.2	-5.7
O=C(Nc1ccc(C2=NCCN2)cc1)c1ccc(C(=O)Nc2ccc(C3=NCCN3)cc2)c([N+](=O)[O-])c1	.	.	104.1*	.	-58.2
CCCC(=O)Nc1ccc2c(c1)C(=O)N(C)C[C@@H](OC)[C@H](C)CN(Cc1ccccn1)[C@H](C)CO2	-3.3	-1.1	1.7	0.4	-0.1
Cc1ccc(S(=O)(=O)/N=C(/Nc2ccc(F)cc2F)c2ccccc2)cc1	2.0	-4.2	9.5	-0.2	-5.0
COC(=O)C1=NN(C(=O)c2cccc(Cl)c2)C(O)(C(C)(C)C)C1 (configuration not stated)	-2.6	-21.0	.	5.4	.
O/N=C\c1ccc(-c2ccccc2)o1	.	.	-11.9	.	-0.9
